Source: the EternaBench riboswitch data

Tested on: MS2 coat protein
Experiment: apparent Kd, MS2 coat protein; higher = weaker binding; RNA-MaP array
Summary of the method: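 Incubations were done at room temperature with fluorescently labeled MS2 coat protein at 1.5 nM to 3 μM and designed RNAs transcribed on an Illumina sequencing chip from sequenced DNA templates, with or without input ligand. Apparent Kd is the median of binding curves fitted for each cluster. Designs with fewer than 10 measured clusters were excluded.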

[1] = designed as: ON switch for flavin mononucleotide, no ligand
[2] = ligand present: flavin mononucleotide, designed as: ON switch for flavin mononucleotide
[3] = designed as: OFF switch for flavin mononucleotide, no ligand
[4] = ligand present: flavin mononucleotide, designed as: OFF switch for flavin mononucleotide

| Sequence | apparent Kd [1] | apparent Kd [2] | apparent Kd [3] | apparent Kd [4] | also measured |
| --- | --- | --- | --- | --- | --- |
| AAAACGGGUUAGAAGGGCAAUUUUGAUGACAGUGCAGGAUAUAACUUGUGUCCGAAUAUGGACAUGAGGAUCACCCAUGUUAGU | 468 nM | 185 nM | – | – | – |
| AAAAUGGAUUGAACAUGAGGAUCACCCAUGUCCUGCCCGCAUUAGGAUAUCGAUAACUUGAGUACCGAGAAGGAAUGAUGAUCG | 12.6 nM | 13.2 nM | – | – | – |
| AAAUCAAAGCAGAAGGAACAAUAAGCAUAAAGGUUAGGAUAUGCGUCAACGCAAAGUACAUGAGGAUCACCCAUGUUUAUAAGC | 7.37 nM | 6.77 nM | – | – | – |
| AAAUUACACGAGAAGGGCAGUGAAUAUCUGUCUGCAGGAUAUCGCUACAUGAGGAUCACCCAUGUUUUCAGUAGUACUAGCGAA | – | – | 9.74 nM | 9.06 nM | – |
| AACAAGGACAGAGGAUAUAUCAACAUUGAAGUAAUAGAAGGCUGAGAGAAUGAGACUCAUAAACAUGAGGAUCACCCAUGUAAC | – | – | 82.2 nM | 81.4 nM | – |
| AACAAGUAGGAGAAGGUAGAUGAGACUGUGCACUAAGGAUAUCCAUACAUGAGGAUCACCCAUGUCUGGACUAGUAUAUGGACA | – | – | 5.74 nM | 5.69 nM | – |
| AACAUGAGGAUCACCCAUGUUAGAAUAACAACGGAAAUAACAGAGGAUAUCGUUAAUUAAUAGCGCGAGAAGGCAGAAUUCAAA | 6.86 nM | 5.95 nM | – | – | – |
| AAGAAGUACCAGAAGGGAGGAGGAAAUCUACAUGAGGAUCACCCAUGUACUUGCGGAUUUAAAUCUCAGGAUAUGGGAUACACA | 49.7 nM | 12.9 nM | – | – | – |
| AAGCCCAGGACGGCCGCCACUGUAAAAUGGUGGUUCGCCUGUAAGAACAUGAGGAUCACCCAUGUCAGGACCGGGUCCACGAGUU | – | – | – | – | apparent Kd (designed as: OFF switch for tryptophan, no ligand): 17.6 nM; apparent Kd (ligand present: tryptophan, designed as: OFF switch for tryptophan): 27.1 nM |
| AAGGAACAUGAGGAUCACCCAUGUGCUUGCCAGCAAGGAUAUGGUUGUGACAUCUAUAUGCCAGAAGGUGCCGGAC | 286 nM | 85.6 nM | – | – | – |
| AAGGUCCAAGAGAAGGCGCUCAUGGGAUCAAGACAUGAGGAUCACCCAUGUUGGCGCAGCACAAGCGAGGAUAUCUCCACCGGC | 420 nM | 330 nM | – | – | – |
| AAUCAGAAAGGAUAUACAAGGAUUUUAUAUAGCACUGCUGGACAUGAGGAUCACCCAUGUAGAAGGUUCGCCCU | – | – | 11.3 nM | 9.51 nM | – |
| AAUCCUAAUGUCAGGAUAUUGCAGAAGCCAGAACACAAGAAGGGACAUGAGGAUCACCCAUGUAUAGUCACAUA | – | – | 22.4 nM | 59.1 nM | – |
| AAUGACGCGAAGAAGGACUGAUACCAGCUAAAAGUAGGAUAUUCUGAACGUGGACGGUUUACAUGAGGAUCACCCAUGUAUGAA | – | – | 9.29 nM | 9.01 nM | – |
| AAUGGAAGGGAGAAGGCACGCUCUGUCGAACCGUGAGGAUAUCCAUCGGGUAAUAUACAUGAGGAUCACCCAUGUGGCGUCCAG | 25.8 nM | 14.6 nM | – | – | – |
| ACAUACGAACGAGGAUAUCUCCACAUGAGGAUCACCCAUGUUUGGGUCCGAUAGUAGCGUGCAAAAGAGAAGGCGUGUACAUCC | – | – | 22.8 nM | 25.5 nM | – |
| ACAUGAGGAUCACCCAUGUCUACGAAGGUCGAAAUUAAUACCAGAAGGCGCGUCGACUAAGAGUGCGAGGAUAUGGUGUGUCGA | 52 nM | 9.96 nM | – | – | – |
| ACAUGGAGGACAGGAUAUCCAUCUGGCCACCACGGAGAAGGGUCCACCCGACAUGAGGAUCACCCAUGUAUCAACGUGAUGAGU | 23 nM | 18.1 nM | – | – | – |
| ACGAACAUGAGGAUCACCCAUGUUGUUUCUAAGACUCGGUCAAGAAGGUGUCGUUACGAGUCGAACAAGGAUAUUGAUCCGAAC | 28.6 nM | 20.6 nM | – | – | – |
| ACGAGGUACACAGGAUAUGCAAACAUGAGGAUCACCCAUGUGUUCGCCAAUAUCGUGAAUGUGUCGCAGAAGGGUGGUAGUCUA | 12.3 nM | 9.83 nM | – | – | – |
| ACGGGAGCAGAAGGAUAUAGGGUAGGUAUUAGACUAGAAGGACUCUUACAUGAGGAUCACCCAUGUAGUUCAGAAUGGGAAAUC | 45.5 nM | 40.4 nM | – | – | – |
| ACUAUUCAUUAUGGCACAUGAGGAUCACCCAUGUAGUGCGAACAGGAUAUACAAAAGAAUGUCAAGUAGAAGGGUUCCAGGUUC | 28 nM | 19.8 nM | – | – | – |
| ACUUAGAGAUAGAAGGAUGGAGUCAGGGUCCACAUAGGAUAUAUCUUGCACGAAACAUGAGGAUCACCCAUGUUGGAAUCCUCU | – | – | 30.4 nM | 27.8 nM | – |
| ACUUGACAUGAGGAUCACCCAUGUGAUCCGUCAUUAGGAUAUCGAAGGUAUAUCACGCCUCGAGAAGGAAUAGCGG | 361 nM | 65.5 nM | – | – | – |
| AGAAGUCCAGACUACACGUGGAAAAGCGAUACCAGACUCAUAGGUGUCCCUUGGCAGCGCGUAACAUGAGGAUCACCCAUGUGAU | – | – | – | – | apparent Kd (designed as: OFF switch for theophylline, no ligand): 142 nM; apparent Kd (ligand present: theophylline, designed as: OFF switch for theophylline): 139 nM |
| AGAUCACAUGAGGAUCACCCAUGUCAGGAACUAAGGUACGCUAGAAGGCCGGAUAUGCGGGAAGCGGAGGAUAUAGCAAGCAUC | 40.8 nM | 19.6 nM | – | – | – |
